What all share (format): biochemical
Assay [1] has as its target T1, Homo sapiens SAMHD1 (Homo sapiens, UniProt Q9Y3Z3). Put plainly: Tight-binding inhibition of SAMHD1. The note with it: read-out: Ki (Morrison equation, tight-binding); 100 nM SAMHD1, 500 μM dTTP (5×KM), eq. 4 & 5.
For assay [2], the target named is T1, Homo sapiens SAMHD1. Nature of the assay: Steady-state kinetics of activated SAMHD1 with dTTP. The note with it: read-out: KM of dTTP; 100 nM SAMHD1 activated with GTP and dATP, dTTP 8.4-500 μM. The gist of the method: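 Recombinant SAMHD1 (HisTrap, then size-exclusion purified) pre-activated stepwise with GTP then dATP, diluted, and mixed with MESG/PNP/Ppx1/PPase coupling cocktail. Final: 100 nM enzyme, 10 μM GTP, 500 nM dATP, 500 μM MESG, […], 10 nM Ppx1 and PPase. Buffer: HEPES pH 8.0, NaCl, MgCl2, TCEP, glycerol. dTTP 8.4–500 μM. A360 over 20 min. Rates corrected for 3 Pi/dTTP. Michaelis-Menten fit. Three independent experiments.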

In assay [3] the target is T1, Homo sapiens SAMHD1. Nature of the assay: Lineweaver-Burk plot and mechanism of inhibition of SAMHD1. The gist of the method:
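Same GTP/dATP pre-activation and coupled MESG/PNP/Ppx1/PPase system. Final: 100 nM SAMHD1, 10 μM GTP, 500 nM dATP, 5 mM MgCl2. Reactions started with inhibitor (up to 4 μM) premixed into dTTP stocks of 0.625–10 mM. A360 followed for 20 min. Initial rates shown as a double-reciprocal plot and globally fitted to a competitive-inhibition equation for Kis. Mean ± SD of three independent experiments.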

T1 sequence (Q9Y3Z3 114-626): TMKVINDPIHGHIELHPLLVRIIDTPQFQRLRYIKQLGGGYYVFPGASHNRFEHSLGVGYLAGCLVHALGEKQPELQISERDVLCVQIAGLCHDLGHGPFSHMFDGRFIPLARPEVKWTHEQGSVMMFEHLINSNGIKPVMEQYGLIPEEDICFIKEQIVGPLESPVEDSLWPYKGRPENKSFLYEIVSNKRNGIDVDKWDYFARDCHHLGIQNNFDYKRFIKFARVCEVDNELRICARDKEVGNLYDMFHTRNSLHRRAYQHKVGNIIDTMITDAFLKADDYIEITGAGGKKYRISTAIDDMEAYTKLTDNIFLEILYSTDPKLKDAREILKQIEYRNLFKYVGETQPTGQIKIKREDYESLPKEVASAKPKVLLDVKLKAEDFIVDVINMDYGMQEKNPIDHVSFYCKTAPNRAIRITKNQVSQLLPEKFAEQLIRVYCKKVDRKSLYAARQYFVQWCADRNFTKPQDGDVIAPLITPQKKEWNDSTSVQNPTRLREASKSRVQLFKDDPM

By Ki is commonly meant a dissociation constant, usually derived from enzyme kinetics or from competition with a known ligand. For the compound `Nc1ccn([C@H]2C[C@H](O)[C@@H](COP(=O)(O)NP(=O)(O)OP(=O)(O)O)O2)c(=O)n1` [dCPNPP, 2'-Deoxycytidine-5'-[(α,β)-imido]triphosphate], the inhibitory constant (Ki) at Homo sapiens SAMHD1 [1] is 67 ± 8 nM.

In general, Km refers to the substrate concentration at which the rate is half of its maximum. As for `Cc1cn([C@H]2C[C@H](O)[C@@H](COP(=O)(O)OP(=O)(O)OP(=O)(O)O)O2)c(=O)[nH]c1=O` [dTTP, 2’-Deoxythymidine-5’-triphosphate], on Homo sapiens SAMHD1 [2], the Michaelis constant (Km) was determined as 102 ± 9.4 µM.

As for `Nc1nc2c(ncn2[C@H]2C[C@H](O)[C@@H](COP(=O)(O)NP(=O)(O)OP(=O)(O)O)O2)c(=O)[nH]1` [dGPNPP, 2'-Deoxyguanosine-5'-[(α,β)-imido]triphosphate], the Mode of inhibition entry at Homo sapiens SAMHD1 [3] (double-reciprocal Lineweaver-Burk plot, varied dTTP) is given as “competitive inhibition”. Further, the “Kis (global inhibition constant, competitive fit)” value at Homo sapiens SAMHD1 [3] (varied dTTP and dGPNPP (up to 4 μM), global fit) amounted to 53 ± 7.0 nM. The Ki at Homo sapiens SAMHD1 [1] came out at 25 ± 7 nM.

These data come from publication PMC12486158 (Analytical biochemistry, 2025).
